# Data from publication PMC7709506 (ESMO Open, 2020).
# Experiment: Safety and tolerability
# Type: in vivo, human
# In short: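 Open-label multicentre phase I/IIa trial in adults with advanced or metastatic solid tumours. Part 1 used 3+3 oral capsule escalation at 50–800 mg/day to define DLT and MTD. Part 2 gave tablets. Treatment continued until progression, intolerable AE or study end, with dose decisions by a safety monitoring board. AEs of special interest were monitored. The safety population was all dosed patients, summarised by dose level.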
smiles,measurement,setting,value
Cn1cc(-c2ccc3c(c2)ncn3-c2cc(NS(=O)(=O)C3CC3)cc(-c3ccc(F)cc3F)c2)cn1 [ODM-203],Jaundice,capsule 100 mg (n=1),0 n (%)
same,Mucosal inflammation,capsule 100 mg (n=1),0 n (%)
same,Myalgia,capsule 100 mg (n=1),0 n (%)
same,Nasal dryness,capsule 100 mg (n=1),0 n (%)
same,Nausea,capsule 100 mg (n=1),0 n (%)
same,Onycholysis,capsule 100 mg (n=1),0 n (%)
same,Palmar-plantar eryrthodysaestesia,capsule 100 mg (n=1),0 n (%)
same,Related AE,capsule 100 mg (n=1),1 (100) n (%)
same,Related SAEs,capsule 100 mg (n=1),0 n (%)
same,Stomatitis,capsule 100 mg (n=1),0 n (%)
same,Vomiting,capsule 100 mg (n=1),0 n (%)
same,Weight decreased,capsule 100 mg (n=1),0 n (%)
same,AE leading to death,capsule 200 mg (n=3),0 n (%)
same,AE leading to discontinuation,capsule 200 mg (n=3),0 n (%)
same,AE leading to dose reduction,capsule 200 mg (n=3),0 n (%)
same,AE leading to treatment interruption,capsule 200 mg (n=3),0 n (%)
same,Alopecia,capsule 200 mg (n=3),0 n (%)
same,Any AE,capsule 200 mg (n=3),3 (100) n (%)
same,Arthralgia,capsule 200 mg (n=3),0 n (%)
same,Asthenia,capsule 200 mg (n=3),1 (33.3) n (%)
same,Blood bilirubin increased,capsule 200 mg (n=3),0 n (%)
same,Conjugated bilirubin increased,capsule 200 mg (n=3),0 n (%)
same,Decreased appetite,capsule 200 mg (n=3),0 n (%)
same,Diarrhoea,capsule 200 mg (n=3),0 n (%)
same,Dry mouth,capsule 200 mg (n=3),0 n (%)
same,Dry skin,capsule 200 mg (n=3),0 n (%)
same,Dysgeusia,capsule 200 mg (n=3),0 n (%)
same,Epistaxis,capsule 200 mg (n=3),1 (33.3) n (%)
same,Fatigue,capsule 200 mg (n=3),0 n (%)
same,Hyperbilirubinaemia,capsule 200 mg (n=3),0 n (%)
same,Hyperphosphataemia,capsule 200 mg (n=3),0 n (%)
same,Hypertension,capsule 200 mg (n=3),0 n (%)
same,Jaundice,capsule 200 mg (n=3),0 n (%)
same,Mucosal inflammation,capsule 200 mg (n=3),0 n (%)
same,Myalgia,capsule 200 mg (n=3),0 n (%)
same,Nasal dryness,capsule 200 mg (n=3),0 n (%)
same,Nausea,capsule 200 mg (n=3),0 n (%)
same,Onycholysis,capsule 200 mg (n=3),0 n (%)
same,Palmar-plantar eryrthodysaestesia,capsule 200 mg (n=3),0 n (%)
same,Related AE,capsule 200 mg (n=3),2 (66.7) n (%)
same,Related SAEs,capsule 200 mg (n=3),0 n (%)
same,Stomatitis,capsule 200 mg (n=3),0 n (%)
same,Vomiting,capsule 200 mg (n=3),0 n (%)
same,Weight decreased,capsule 200 mg (n=3),0 n (%)
same,AE leading to death,capsule 400 mg (n=7),0 n (%)
same,AE leading to discontinuation,capsule 400 mg (n=7),1 (14.3) n (%)
same,AE leading to dose reduction,capsule 400 mg (n=7),1 (14.3) n (%)
same,AE leading to treatment interruption,capsule 400 mg (n=7),4 (57.1) n (%)
same,Alopecia,capsule 400 mg (n=7),1 (14.3) n (%)
same,Any AE,capsule 400 mg (n=7),7 (100) n (%)
same,Arthralgia,capsule 400 mg (n=7),1 (14.3) n (%)
same,Asthenia,capsule 400 mg (n=7),1 (14.3) n (%)
same,Blood bilirubin increased,capsule 400 mg (n=7),3 (42.9) n (%)
same,Conjugated bilirubin increased,capsule 400 mg (n=7),0 n (%)
same,Decreased appetite,capsule 400 mg (n=7),1 (14.3) n (%)
same,Diarrhoea,capsule 400 mg (n=7),1 (14.3) n (%)
same,Dry mouth,capsule 400 mg (n=7),1 (14.3) n (%)
same,Dry skin,capsule 400 mg (n=7),0 n (%)
same,Dysgeusia,capsule 400 mg (n=7),2 (28.6) n (%)
same,Epistaxis,capsule 400 mg (n=7),1 (14.3) n (%)
same,Fatigue,capsule 400 mg (n=7),1 (14.3) n (%)
same,Hyperbilirubinaemia,capsule 400 mg (n=7),2 (28.6) n (%)
same,Hyperphosphataemia,capsule 400 mg (n=7),2 (28.6) n (%)
same,Hypertension,capsule 400 mg (n=7),0 n (%)
same,Jaundice,capsule 400 mg (n=7),3 (42.9) n (%)
same,Mucosal inflammation,capsule 400 mg (n=7),1 (14.3) n (%)
same,Myalgia,capsule 400 mg (n=7),1 (14.3) n (%)
same,Nasal dryness,capsule 400 mg (n=7),1 (14.3) n (%)
same,Nausea,capsule 400 mg (n=7),0 n (%)
same,Onycholysis,capsule 400 mg (n=7),0 n (%)
same,Palmar-plantar eryrthodysaestesia,capsule 400 mg (n=7),2 (28.6) n (%)
same,Related AE,capsule 400 mg (n=7),7 (100) n (%)
same,Related SAEs,capsule 400 mg (n=7),0 n (%)
same,Stomatitis,capsule 400 mg (n=7),1 (14.3) n (%)
same,Vomiting,capsule 400 mg (n=7),1 (14.3) n (%)
same,Weight decreased,capsule 400 mg (n=7),1 (14.3) n (%)
same,AE leading to death,capsule 600 mg (n=30),2 (6.7) n (%)
same,AE leading to discontinuation,capsule 600 mg (n=30),17 (56.7) n (%)
same,AE leading to dose reduction,capsule 600 mg (n=30),1 (3.3) n (%)
same,AE leading to treatment interruption,capsule 600 mg (n=30),22 (73.3) n (%)
same,Alopecia,capsule 600 mg (n=30),8 (26.7) n (%)
same,Any AE,capsule 600 mg (n=30),30 (100) n (%)
same,Arthralgia,capsule 600 mg (n=30),11 (36.7) n (%)
same,Asthenia,capsule 600 mg (n=30),8 (26.7) n (%)
same,Blood bilirubin increased,capsule 600 mg (n=30),13 (43.3) n (%)
same,Conjugated bilirubin increased,capsule 600 mg (n=30),3 (10.0) n (%)
